Converted amounts (≈) assume the structure as drawn. The source made the active and inactive calls. The rule behind the calls is not given here.
Assays:
[1] = Induction of hemolysis in human RBC at 10 uM incubated for 15 mins; type: cell-based, Erythrocyte; details: red blood cells, read-out: Activity
Procedure, shortened: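 Human RBCs from whole blood, resuspended 20% v/v in HA buffer (NaCl, CaCl2), compound 10 μM, 15 min at 37°C. Centrifuged 5,500 g for 1 min, supernatant OD543 read. Percent hemolysis against DMF vehicle (0%) and 1.0% Triton X-100 (100%); triplicate.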

[2] = tested on: Enterococcus faecium; experiment: Antibiofilm activity against Enterococcus faecium incubated for 24 hrs followed by biofilm resuspension in PBS and measured after 24 hrs; type: functional
Procedure, shortened: (§1)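 Biofilms grown 24 h in 96-well plates from overnight cultures standardized to OD600 0.5 in fresh medium (human serum only for S. aureus; TSB for Gram-positives, LB for Gram-negatives). Medium then replaced with fresh medium containing a concentration range above and below MIC, 37°C overnight. After 24 h biofilm resuspended in PBS, serially diluted, plated in duplicate, CFU counted after 24 h at 37°C. Activity relative to untreated; three technical replicates; MBEC50 reported.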

[3] = tested on: Klebsiella pneumoniae; experiment: Antimicrobial activity against Klebsiella pneumoniae isolate 1441 assessed as inhibition of microbial growth in presence of 100 uM efflux pump inhibitor reserpine after 24 hrs; type: functional, organism-based
[4] = tested on: Staphylococcus aureus; experiment: Bactericidal activity against methicillin-resistant Staphylococcus aureus assessed as cell survival recovery at MIC measured after drug wash out after 120 mins by time kill assay; type: functional
Procedure, shortened: (§2)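 MRSA from stationary phase was regrown 3 h in TSB and seeded at OD600 0.5. […] After 120 min, cells were centrifuged and washed, serially diluted and plated for CFU. Percent recovery is relative to no-drug controls.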

[5] = Selectivity index, ratio of IC50 for human A549 cells to MIC for Staphylococcus aureus
[6] = tested on: Staphylococcus aureus; experiment: Ratio of MIC for Staphylococcus aureus measured after 8 cycle passage to MIC for wild type Staphylococcus aureus; type: functional
[7] = tested on: Enterobacter cloacae; experiment: Ratio of MIC for Enterobacter cloacae measured after 8 cycle passage to MIC for wild type Enterobacter cloacae; type: functional
[8] = Selectivity index, ratio of IC50 for human A549 cells to MIC for Enterobacter cloacae
[9] = tested on: Staphylococcus aureus; experiment: Induction of spontaneous mutation in Staphylococcus aureus at 2 to 10 MIC; type: functional, organism-based
[10] = tested on: Acinetobacter baumannii; experiment: Antimicrobial activity against Acinetobacter baumannii assessed as inhibition of microbial growth after 24 hrs; type: functional
Procedure, shortened: (§3)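 Broth microdilution against multidrug-resistant clinical ESKAPE isolates. Overnight cultures (TSB for Gram-positives, LB for Gram-negatives) diluted 1:1000 in fresh medium, compound in DMF (≤2.0% DMF) added at decreasing concentrations, 37°C.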

[11] = tested on: Pseudomonas aeruginosa; experiment: Antimicrobial activity against Pseudomonas aeruginosa assessed as inhibition of microbial growth after 24 hrs; type: functional; procedure, shortened: as §3
[12] = tested on: Staphylococcus aureus; experiment: Effect on bacterial density of methicillin-resistant Staphylococcus aureus at MIC measured over 2 hrs period by time kill assay; type: functional, organism-based
[13] = tested on: Staphylococcus aureus; experiment: Bactericidal activity against methicillin-resistant Staphylococcus aureus at MIC measured after drug wash out after 120 mins by time kill assay; type: functional; procedure, shortened: as §2
[14] = tested on: Enterococcus faecium; experiment: Antimicrobial activity against Enterococcus faecium assessed as inhibition of microbial growth at 45 uM after 24 hrs; type: functional, organism-based
Procedure, shortened: (§4)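 Broth microdilution single-concentration read: overnight cultures diluted 1:1000, compound in DMF (≤2.0%) added, 37°C for 24 h, growth inhibition scored visually by lack of turbidity; triplicate. Gram-positives grown in TSB, Gram-negatives in LB.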

[15] = tested on: Staphylococcus aureus; experiment: Antimicrobial activity against Staphylococcus aureus USA300 strain FPR3757 infected in mouse model of lethal peritonitis assessed as mouse survival at 2 uM, im dosed 1 hr post infection and measured after 5 days post infection; type: functional, organism-based
Procedure, shortened: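 Mice, six per group, infected i.p. with 1 × 10^8 CFU ml−1 S. aureus USA300 FPR3757 in PBS with 5% mucin. Compound given i.m. at 2 μM 1 h later; vehicle 45% w/v (2-hydroxypropyl)-β-cyclodextrin in water i.v.; vancomycin i.v. as control. Monitored twice daily for 5 days, pre-moribund animals euthanized. Survival compared by log-rank test.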

[16] = tested on: Pseudomonas aeruginosa; experiment: Antibiofilm activity against Pseudomonas aeruginosa incubated for 24 hrs followed by biofilm resuspension in PBS and measured after 24 hrs; type: functional; procedure, shortened: as §1
[17] = Selectivity index, ratio of IC50 for human A549 cells to MIC for Enterococcus faecium
[18] = tested on: Enterobacter cloacae; experiment: Bactericidal activity against Enterobacter cloacae after 24 hrs; type: functional
[19] = tested on: Enterobacter cloacae; experiment: Antimicrobial activity against Enterobacter cloacae assessed as inhibition of microbial growth after 24 hrs; type: functional; procedure, shortened: as §3
[20] = tested on: Acinetobacter baumannii; experiment: Antibiofilm activity against Acinetobacter baumannii incubated for 24 hrs followed by biofilm resuspension in PBS and measured after 24 hrs; type: functional; procedure, shortened: as §1
[21] = tested on: Staphylococcus aureus; experiment: Bactericidal activity against Staphylococcus aureus after 24 hrs; type: functional
[22] = tested on: Klebsiella pneumoniae; experiment: Antibiofilm activity against Klebsiella pneumoniae incubated for 24 hrs followed by biofilm resuspension in PBS and measured after 24 hrs; type: functional; procedure, shortened: as §1
[23] = Cytotoxicity against human A549 cells assessed as cell viability recovery at 225 uM after 48 hrs by MTT assay; type: cell-based; details: read-out: Activity
Procedure, shortened: (§5)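 A549 cells grown in F-12K with L-glutamine, 10% FBS, 1% penicillin-streptomycin, seeded at 1.0 × 10^5 ml−1, allowed to adhere 24 h (37°C, 5% CO2), then exposed to compound in 45% w/v (2-hydroxypropyl)-β-cyclodextrin vehicle for 48 h. MTT 4 h, formazan solubilized in DMSO, absorbance 540 nm. Percent recovery versus vehicle-only; IC50 derived; at least three independent experiments.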

[24] = tested on: Klebsiella pneumoniae; experiment: Induction of spontaneous mutation in Klebsiella pneumoniae at 2 to 10 MIC; type: functional, organism-based
[25] = Selectivity index, ratio of IC50 for human A549 cells to MIC for Klebsiella pneumoniae
[26] = tested on: Staphylococcus aureus; experiment: Antimicrobial activity against Staphylococcus aureus assessed as inhibition of microbial growth at 45 uM after 24 hrs; type: functional, organism-based; procedure, shortened: as §4
[27] = tested on: Acinetobacter baumannii; experiment: Antimicrobial activity against Acinetobacter baumannii assessed as inhibition of microbial growth at 45 uM after 24 hrs; type: functional, organism-based; procedure, shortened: as §4
[28] = tested on: A549; experiment: Cytotoxicity against human A549 cells after 48 hrs by MTT assay; type: cell-based; details: A549, 48 h; procedure, shortened: as §5
[29] = tested on: Enterobacter cloacae; experiment: Antibiofilm activity against Enterobacter cloacae incubated for 24 hrs followed by biofilm resuspension in PBS and measured after 24 hrs; type: functional; procedure, shortened: as §1
[30] = tested on: Pseudomonas aeruginosa; experiment: Antimicrobial activity against Pseudomonas aeruginosa assessed as inhibition of microbial growth at 45 uM after 24 hrs; type: functional, organism-based; procedure, shortened: as §4
[31] = tested on: Staphylococcus aureus; experiment: Antibiofilm activity against Staphylococcus aureus incubated for 24 hrs followed by biofilm resuspension in PBS and measured after 24 hrs; type: functional; procedure, shortened: as §1
[32] = tested on: Klebsiella pneumoniae; experiment: Bactericidal activity against Klebsiella pneumoniae after 24 hrs; type: functional
[33] = Selectivity index, ratio of IC50 for human A549 cells to MIC for Acinetobacter baumannii
[34] = Selectivity index, ratio of IC50 for human A549 cells to MIC for Pseudomonas aeruginosa
[35] = tested on: Staphylococcus aureus; experiment: Antimicrobial activity against Staphylococcus aureus assessed as inhibition of microbial growth after 24 hrs; type: functional; procedure, shortened: as §3
[36] = tested on: Enterococcus faecium; experiment: Bactericidal activity against Enterococcus faecium after 24 hrs; type: functional
[37] = tested on: Acinetobacter baumannii; experiment: Induction of spontaneous mutation in Acinetobacter baumannii at 2 to 10 MIC; type: functional, organism-based
[38] = tested on: Enterococcus faecium; experiment: Antimicrobial activity against Enterococcus faecium assessed as inhibition of microbial growth after 24 hrs; type: functional; procedure, shortened: as §3
[39] = tested on: Klebsiella pneumoniae; experiment: Ratio of MIC for Klebsiella pneumoniae measured after 8 cycle passage to MIC for wild type Klebsiella pneumoniae; type: functional
[40] = tested on: Klebsiella pneumoniae; experiment: Antimicrobial activity against Klebsiella pneumoniae assessed as inhibition of microbial growth after 24 hrs; type: functional; procedure, shortened: as §3
[41] = tested on: Acinetobacter baumannii; experiment: Ratio of MIC for Acinetobacter baumannii measured after 8 cycle passage to MIC for wild type Acinetobacter baumannii; type: functional
[42] = tested on: Klebsiella pneumoniae; experiment: Antimicrobial activity against Klebsiella pneumoniae assessed as inhibition of microbial growth at 45 uM after 24 hrs; type: functional, organism-based; procedure, shortened: as §4
[43] = tested on: Enterococcus faecium; experiment: Induction of spontaneous mutation in Enterococcus faecium at 2 to 10 MIC; type: functional, organism-based
[44] = tested on: Pseudomonas aeruginosa; experiment: Bactericidal activity against Pseudomonas aeruginosa after 24 hrs; type: functional
[45] = tested on: Enterobacter cloacae; experiment: Induction of spontaneous mutation in Enterobacter cloacae at 2 to 10 MIC; type: functional, organism-based
[46] = tested on: Enterobacter cloacae; experiment: Antimicrobial activity against Enterobacter cloacae assessed as inhibition of microbial growth at 45 uM after 24 hrs; type: functional, organism-based; procedure, shortened: as §4
[47] = tested on: Acinetobacter baumannii; experiment: Bactericidal activity against Acinetobacter baumannii after 24 hrs; type: functional
[48] = tested on: Pseudomonas aeruginosa; experiment: Induction of spontaneous mutation in Pseudomonas aeruginosa at 2 to 10 MIC; type: functional, organism-based; details: 2 to 10 x MIC
[49] = Cytotoxicity against human A549 cells assessed as cell viability recovery up to 100 uM after 48 hrs by MTT assay; type: cell-based; details: read-out: Activity; procedure, shortened: as §5

## CCCCCCCN1C(=N)N(CCCC[C@H]2CNC(=N)N2CCCCC2CCCCC2)C[C@@H]1CC1CCCCC1
[1]
  hemolysis at 0.25 h, 10 µM: 0.34%
[2]
  MBEC50: 28 µM
[3]
  growth inhibition (GI): Active
[4]
  Survival: 0.2%
[5]
  Selectivity Index: >139
[6]
  Ratio: 16
[7]
  Ratio: <=8
[8]
  Selectivity Index: >139
[9]
  Activity: inactive
[10]
  MIC: 1.6 µM
[11]
  MIC: 1.6 µM
[12]
  Activity: inactive
[13]
  fold change (FC): 2.5
[14]
  growth inhibition (GI): Active
[15]
  Activity: Active
[16]
  MBEC50: 34 µM
[17]
  Selectivity Index: >139
[18]
  MBC90: 9.6 µM (≈ 5.35 µg/mL)
[19]
  MIC: 1.6 µM
[20]
  MBEC50: 14 µM
[21]
  MBC90: 3.9 µM (≈ 2.17 µg/mL)
[22]
  MBEC50: 6.3 µM
[23]
  viability at 48 h, 225 µM: > 50%
[24]
  Activity: inactive
[25]
  Selectivity Index: >139
[26]
  growth inhibition (GI): Active
[27]
  growth inhibition (GI): Active
[28]
  IC50: > 225 µM
[29]
  MBEC50: 13 µM
[30]
  growth inhibition (GI): Active
[31]
  MBEC50: 7.6 µM
[32]
  MBC90: 4.5 µM (≈ 2.51 µg/mL)
[33]
  Selectivity Index: >139
[34]
  Selectivity Index: >139
[35]
  MIC: 1.6 µM
[36]
  MBC90: 2.9 µM (≈ 1.62 µg/mL)
[37]
  Activity: inactive
[38]
  MIC: 1.6 µM
[39]
  Ratio: <=8
[40]
  MIC: 1.6 µM
[41]
  Ratio: <=8
[42]
  growth inhibition (GI): Active
[43]
  Activity: inactive
[44]
  MBC90: 4 µM (≈ 2.23 µg/mL)
[45]
  Activity: inactive
[46]
  growth inhibition (GI): Active
[47]
  MBC90: 2.8 µM (≈ 1.56 µg/mL)
[48]
  Activity: inactive
[49]
  viability at 48 h: > 65%
